Test results taken from ChEMBL document CHEMBL4196054, “Facile synthesis of 1,2-dione-containing abietane analogues for the generation of human carboxylesterase inhibitors” (Eur J Med Chem, 2018).

Experiments:
Liver carboxylesterase 1 = target: T1, Liver carboxylesterase 1 (Homo sapiens, UniProt P23141); assay: Inhibition of human liver carboxylesterase 1 using o-nitrophenyl acetate as substrate
T1 sequence (P23141 whole entry): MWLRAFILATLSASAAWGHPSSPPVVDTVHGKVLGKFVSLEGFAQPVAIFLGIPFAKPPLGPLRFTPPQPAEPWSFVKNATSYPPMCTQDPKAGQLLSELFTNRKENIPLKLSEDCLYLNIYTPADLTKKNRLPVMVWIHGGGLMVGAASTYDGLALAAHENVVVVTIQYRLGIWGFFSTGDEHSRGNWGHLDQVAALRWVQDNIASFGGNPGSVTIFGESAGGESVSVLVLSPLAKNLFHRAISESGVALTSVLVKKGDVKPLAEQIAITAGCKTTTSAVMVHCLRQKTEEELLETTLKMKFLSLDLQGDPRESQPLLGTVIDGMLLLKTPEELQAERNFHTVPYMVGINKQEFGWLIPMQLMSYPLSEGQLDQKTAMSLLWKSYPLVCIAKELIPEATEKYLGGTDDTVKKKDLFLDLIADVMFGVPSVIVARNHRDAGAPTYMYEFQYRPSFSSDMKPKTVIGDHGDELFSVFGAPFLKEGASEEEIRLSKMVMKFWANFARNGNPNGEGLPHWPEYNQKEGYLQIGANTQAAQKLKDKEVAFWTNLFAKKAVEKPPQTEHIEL
In short: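 Chromatographically pure human hCE1 in 50mM Hepes pH7.4 with 3mM o-nitrophenyl acetate. Inhibitor in DMSO, at least 8 concentrations, triplicates, compared against DMSO-only controls. Reaction started by enzyme addition. Data fitted to a multifactorial equation, the best inhibition model chosen by Akaike's information criterion, and Ki taken from the curve fits.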

[1] = Inhibition of human intestinal carboxylesterase using o-nitrophenyl acetate as substrate
In short: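 Purified human intestinal CE (hiCE), chromatographically pure. Read in 96-well format with 3mM o-nitrophenyl acetate in 50mM Hepes, pH7.4. Inhibitors were added in DMSO and the reaction was started by adding enzyme. At least 8 inhibitor concentrations were run in triplicate against DMSO-only controls. Data were fitted to a multifactorial equation, the best model was chosen by Akaike's information criteria, and Ki was taken from the curve fits.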

Homo sapiens [2] = species on record: Homo sapiens; assay: Selectivity index, ratio of Ki for human liver carboxylesterase 1 to Ki for human intestinal carboxylesterase
[3] = target: Acetylcholinesterase (Homo sapiens) (UniProt P22303); assay: Inhibition of human AChE using acetylthiocholine as substrate at 5 uM by spectrophotometric analysis
In short: (§1)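 Run like the carboxylesterase assay in 50mM Hepes pH7.4 with DMSO-dissolved inhibitor, reaction started by enzyme addition. Substrate is acetylthiocholine (AChE) or butyrylthiocholine (BChE). Inhibitor tested at a single 5µM concentration.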

[4] = target: Cholinesterase (Homo sapiens) (UniProt P06276); assay: Inhibition of human BChE using butyrylthiocholine as substrate at 5 uM by spectrophotometric analysis; in short: as §1
Homo sapiens [5] = species on record: Homo sapiens; assay: Potency index, ratio of miltirone Ki to compound Ki for inhibition of human intestinal carboxylesterase
[6] = target: T2, liver carboxylesterase 1 (CES1) (Homo sapiens, UniProt P23141); assay: Potency index, ratio of miltirone Ki to compound Ki for inhibition of human liver carboxylesterase 1; conditions: read-out: Ratio Ki
T2 sequence (P23141 whole entry): T1 sequence (P23141 whole entry)

Acetylcholinesterase (Homo sapiens), sequence (P22303 whole entry): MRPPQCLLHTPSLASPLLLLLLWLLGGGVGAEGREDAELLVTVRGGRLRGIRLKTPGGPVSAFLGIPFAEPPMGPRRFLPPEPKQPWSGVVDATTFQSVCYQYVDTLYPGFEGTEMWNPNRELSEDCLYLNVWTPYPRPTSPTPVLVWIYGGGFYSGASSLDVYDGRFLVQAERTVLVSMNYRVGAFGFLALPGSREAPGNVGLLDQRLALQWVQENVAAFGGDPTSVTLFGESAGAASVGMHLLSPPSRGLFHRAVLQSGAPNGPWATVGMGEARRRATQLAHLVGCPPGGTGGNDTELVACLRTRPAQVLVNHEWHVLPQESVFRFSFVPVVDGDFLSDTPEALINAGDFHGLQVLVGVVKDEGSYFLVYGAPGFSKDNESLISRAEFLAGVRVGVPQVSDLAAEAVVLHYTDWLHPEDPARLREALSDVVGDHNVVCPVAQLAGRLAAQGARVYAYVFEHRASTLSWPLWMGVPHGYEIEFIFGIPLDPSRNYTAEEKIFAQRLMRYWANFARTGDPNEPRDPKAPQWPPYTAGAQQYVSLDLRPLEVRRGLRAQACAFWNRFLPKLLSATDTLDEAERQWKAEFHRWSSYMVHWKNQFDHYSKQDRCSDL
Cholinesterase (Homo sapiens), sequence (P06276 whole entry): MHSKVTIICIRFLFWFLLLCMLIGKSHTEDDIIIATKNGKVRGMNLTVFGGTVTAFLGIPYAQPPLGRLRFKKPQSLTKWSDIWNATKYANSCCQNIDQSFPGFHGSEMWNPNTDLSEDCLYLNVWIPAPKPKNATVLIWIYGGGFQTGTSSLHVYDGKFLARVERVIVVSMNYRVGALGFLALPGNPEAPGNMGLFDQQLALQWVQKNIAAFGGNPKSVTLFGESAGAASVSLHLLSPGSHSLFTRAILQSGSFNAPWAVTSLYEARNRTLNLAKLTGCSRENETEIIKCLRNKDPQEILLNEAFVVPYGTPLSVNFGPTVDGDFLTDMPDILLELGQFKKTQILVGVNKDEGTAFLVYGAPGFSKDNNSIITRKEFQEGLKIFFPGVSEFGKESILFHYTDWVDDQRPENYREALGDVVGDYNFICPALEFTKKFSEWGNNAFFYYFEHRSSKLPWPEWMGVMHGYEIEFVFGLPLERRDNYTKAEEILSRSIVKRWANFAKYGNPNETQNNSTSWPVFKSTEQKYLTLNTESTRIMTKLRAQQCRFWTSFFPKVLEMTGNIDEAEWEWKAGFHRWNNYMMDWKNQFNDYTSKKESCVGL

SMILES | Ki (Liver carboxylesterase 1) [µM] | Ki [1] [µM] | Ratio Ki (Homo sapiens [2]) | inhibition [3] [%] | inhibition [4] [%] | Ratio Ki (Homo sapiens [5]) | selectivity ratio [6]
O=C1C=C(F)c2ccc3c(c2C1=O)CCCC3 | 0.0259 | 0.171 | 0.15 | 4 | 33 | – | –
CC1(C)CCc2ccc3c(c2C1)C(=O)C(=O)C(F)=C3 | 0.042 | 0.0146 | 2.9 | 3 | 23 | 3 | –
CC1(C)CCc2ccc3c(c2C1)C(=O)C(=O)C=C3 | 0.0319 | 0.341 | 0.09 | 2 | 13 | – | –
CC1=Cc2ccc3c(c2C(=O)C1=O)CCC(C)(C)C3 | 0.495 | 0.182 | 2.7 | 1 | 2 | – | –
CC1=Cc2ccc3c(c2C(=O)C1=O)CCOC3 | ≥ 10 | ≥ 10 | – | 27 | 0 | – | –
CC(C)C1=Cc2ccc3c(c2C(=O)C1=O)CC(C)(C)CC3 | 1.87 | 0.0312 | 60 | 20 | 4 | – | –
CC(C)C1=Cc2ccc3c(c2C(=O)C1=O)CCC(C)(C)C3 | 4.2 | 0.0707 | 59.5 | 30 | 3 | – | –
CC1(C)CCc2ccc3c(c2C1)C(=O)C(=O)C=C3F | 0.0144 | 0.386 | 0.04 | 10 | 15 | – | 175
O=C1C(=O)c2c(ccc3c2CCCC3)C=C1F | 0.0122 | 0.112 | 0.11 | 16 | 62 | – | 210
O=C1C(=O)c2c(ccc3ccccc23)C=C1F | 0.0487 | 0.0513 | 0.48 | 8 | 3 | – | –
CC1(C)CCc2ccc3c(c2C1)C(=O)C(=O)C(F)=C3F | 0.102 | 0.0433 | 2.3 | 4 | 1 | – | –
CC(C)C1=Cc2ccc3c(c2C(=O)C1=O)CCCC3(C)C [MILTIRONE] | – | – | – | 22 | 6 | – | –
O=C1C=Cc2ccc3ccccc3c2C1=O | 0.942 | ≥ 10 | < 0.06 | 16 | 13 | – | –
CC(C)C1=Cc2ccc3c(c2C(=O)C1=O)CCCC3 | 1.05 | 0.111 | – | 16 | 1 | – | –
CC1=Cc2ccc3c(c2C(=O)C1=O)CC(C)(C)CC3 | 2.42 | 0.0879 | 27.6 | 0 | 1 | – | –
COC1=Cc2ccc3c(c2C(=O)C1=O)CC(C)(C)CC3 | 0.0425 | 0.159 | 0.3 | 2 | 1 | – | –
CC1=CC(=O)C(=O)c2c1ccc1c2CCCC1 | 0.0251 | ≥ 10 | – | 13 | 30 | – | –
CC1=Cc2ccc3c(c2C(=O)C1=O)CCCC3 | 1.22 | 0.423 | 2.9 | 5 | 4 | – | –
O=C1C=Cc2ccc3c(c2C1=O)CCCC3 | 0.131 | 2.18 | 0.06 | 0 | 54 | – | –
